Assay outcomes from PubChem BioAssay.
HTRA1 inhibitor – blocks human HTRA1 serine peptidase. hit rate 0.5% among 340,000. Q92743. recombinant HTRA1, FP-rhodamine activity-based probe, fluorescence polarization. inhibition, % at 5.96 µM; in the data active = inhibition above about 36%;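 also: 0% = enzyme with DMSO and 100% = wells lacking enzyme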
PRMT1 FP inh – PRMT1 (human) inhibition, primary screen | hit rate 1.3% among 370,000 | inhibition, % at 2.79 µM | Q99873 | AID 652257 | recombinant PRMT1, activity-based probe fluorescence polarization;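 active = inhibition above about 21% made by adding two undisclosed values, limit read from the data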
TCR-CD3 inh – human TCR-CD3 binding inhibition. TAMRA-labeled TCR probe fluorescence, biochemical. hit rate 0.37% among 360,000. inhibition, % at 9.4 µM;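 also: recombinant mutant TCR 2C K166C tagged with TAMRA read by polarization; 0% = receptor in buffer alone and 100% = receptor with positive control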
ATG4B inhibitor – blocks human ATG4B protease cleavage of LC3 substrate. inhibition, % at 8.33 µM. hit rate 0.51% among 340,000. ATG4B cleavage of LC3-PLA2, NBD-HPC fluorescence, 1 h. AID 504462; in the data active = inhibition above about 40%
Target sequence (Q9Y4P1 whole entry, looked up): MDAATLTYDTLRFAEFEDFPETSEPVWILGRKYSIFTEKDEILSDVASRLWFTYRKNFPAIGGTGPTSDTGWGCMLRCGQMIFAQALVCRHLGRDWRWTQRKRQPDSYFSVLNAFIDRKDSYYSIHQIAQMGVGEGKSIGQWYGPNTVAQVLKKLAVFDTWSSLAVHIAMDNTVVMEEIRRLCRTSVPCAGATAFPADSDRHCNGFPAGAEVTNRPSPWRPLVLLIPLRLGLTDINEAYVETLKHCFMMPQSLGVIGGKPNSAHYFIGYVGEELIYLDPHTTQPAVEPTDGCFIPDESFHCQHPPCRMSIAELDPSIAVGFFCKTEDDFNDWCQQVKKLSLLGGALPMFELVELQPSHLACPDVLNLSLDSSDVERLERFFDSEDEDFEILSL
SIAE inh – human SIAE inhibition, primary screen | Q9HAT2 | inhibition, % at 9.66 µM | SIAE FP-Rh probe binding, fluorescence polarization | hit rate 0.69% among 370,000 | AID 1053197;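 active = inhibition above a cutoff: mean of compounds within the control limits plus 3 SD of those, cut at about 17% in these data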;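 also: 0% = plate median of compound wells and 100% = probe without SIAE protein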
mABHD4 FP – ABHD4 (mouse) inhibition, primary FP screen; Q8VD66; purified mABHD4, FP-Rh probe fluorescence polarization; inhibition, % at 8.92 µM; hit rate 0.54% among 370,000; AID 720543;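 active = inhibition exceeding the mean over every tested compound plus 3 SD, cut at about 30% in these data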;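 also: 0% = plate median of compound wells and 100% = S159A mutant with DMSO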
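Test system: mABHD4 protein | Buffer or medium: HEPES pH 7.0 buffer, 150 mM NaCl, 0.01% Pluronic F-127 | Probe or stimulus: FP-Rh fluorescent activity-based probe, added after compound pre-incubation | Timing: Pre-incubation 45 min, probe exposure 60 min, at 25 °C | Technique: Fluorescence polarization, excitation 525 nm, emission 598 nm, BODIPY TMR filters | Repeats: Single well per compound (singlicate)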
HTRA1 inh conf – confirmation of human HTRA1 inhibitors; shares compounds with HTRA1 inhibitor; recombinant HTRA1, FP-rhodamine activity-based probe, fluorescence polarization; inhibition, % at 5.96 µM; hit rate 66% among 1,600;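 active = mean inhibition over three repeats above a set limit taken from the earlier primary screen, cut at about 37% in these data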;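 also: 0% = HTRA1 with DMSO and 100% = wells lacking HTRA1; inhibitors block probe binding so polarization drops and inhibition rises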
BSA TAMRA ctr – counter-screen for TCR-CD3 interaction inhibitors: BSA probe; TAMRA-labeled BSA probe fluorescence counterscreen; shares compounds with TCR-CD3 inh; hit rate 10% among 1,200; inhibition, % at 9.4 µM; in the data active = inhibition above about 23%;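 also: 0% = buffer low control and 100% = reference high control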
TCR-CD3 inh conf – confirmation of human TCR-CD3 interaction inhibitors; TAMRA-labeled TCR probe fluorescence binding assay; inhibition, % at 9.4 µM; shares compounds with TCR-CD3 inh; hit rate 48% among 1,200; AID 652036
PRMT1 inh conf – confirmation of human PRMT1 inhibitors; recombinant His-PRMT1, activity-based probe fluorescence polarization; inhibition, % at 2.79 µM; hit rate 42% among 3,300; shares compounds with PRMT1 FP inh;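 active = mean inhibition across replicates above the hit cutoff derived for the earlier primary screen, cut at about 22% in these data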
mABHD4 conf – confirmation of mouse ABHD4 inhibitors; purified mABHD4, FP-Rh probe fluorescence polarization; inhibition, % at 8.92 µM; hit rate 55% among 1,800; shares compounds with mABHD4 FP;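 active = mean inhibition across replicates above the hit cutoff set in the primary screen, cut at about 30% in these data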;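 also: 0% = wild-type ABHD4 with DMSO and 100% = catalytically dead S159A mutant with DMSO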
SIAE inh conf – confirmation of human SIAE inhibitors | shares compounds with SIAE inh | SIAE FP-Rh activity-based probe, fluorescence polarization | inhibition, % at 9.66 µM | hit rate 13% among 2,300 | AID 1117263;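 active = mean inhibition of the replicates above the hit cutoff set in the primary screen, cut at about 17% in these data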;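 also: 0% = SIAE with DMSO and probe and 100% = probe without SIAE; inhibitors lower polarization as more probe stays unbound to SIAE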
An asterisk follows results filed as active; . = no result shown. Most compounds without a hit are left out; they make up all but 2.9% or so of the library. Rule as the data show it, unless noted: active = inhibition above about 19%; inactive = the rest.

SMILES | HTRA1 inhibitor | PRMT1 FP inh | TCR-CD3 inh | ATG4B inhibitor | SIAE inh | mABHD4 FP | HTRA1 inh conf | BSA TAMRA ctr | TCR-CD3 inh conf | mABHD4 conf | SIAE inh conf | others
Cc1c(CCOC(=O)c2ccc(Cl)cc2Cl)sc[n+]1CC(=O)c1ccc(Br)cc1 | -23 | 7 | 0 | 7 | -1 | 29 | . | . | . | . | .
Cc1ccc(NC(=O)Cn2nnc(-c3ccncc3)n2)cc1C | . | -3 | . | . | 1 | 8 | . | . | . | . | .
COc1ccc(S[C@]2(C(=O)N3CCN(c4ncccn4)CC3)CC(=O)N(C(=O)Nc3ccc(C)c(Cl)c3)[C@@H]2c2ccc(OC)cc2)cc1 | . | 0 | . | . | -8 | -3 | . | . | . | . | .
Cc1cc2cc(CNS(=O)(=O)c3ccc4ccccc4c3)ccc2n1C | 67* | 5 | 58* | -18 | 26* | 51* | 5 | 17 | 10 | 4 | -7
O=C1C(N2CCOCC2)=Cc2cccc3cccc1c23 | 59* | 101* | 87* | . | 49* | 86* | 39* | 70* | 47* | 83* | 27* | PRMT1 inh conf=77*
O=C1C=C(N2CCOCC2)c2cccc3cccc1c23 | 43* | 102* | 79* | . | 47* | 83* | 8 | 7 | 3 | 2 | -2 | PRMT1 inh conf=-2
N#CC1=C(N)Oc2ccc3ccc(O)cc3c2C1c1ccsc1 (centres undefined) | 126* | 83* | 70* | -12 | 126* | 132* | 58* | 72* | 53* | 88* | 63* | PRMT1 inh conf=16
CCOc1c(Cl)cc(CNc2ccc(N3CCCC3)cc2)cc1OC | 50* | 5 | 7 | 1 | 21* | 24 | 16 | . | . | . | 11
Cc1ccc(C2=CCN(C)C(=O)N2c2ccccc2)cc1 | . | -1 | . | . | 4 | 6 | . | . | . | . | .
COc1ccc(-n2c(COc3ccc(Cl)cc3)nnc2SCC(=O)Nc2ccc(Oc3ccccc3)cc2)cc1 | . | 0 | . | . | -2 | -12 | . | . | . | . | .
O=C1CCCC(O)=C1N=Nc1c(Cl)cc(C(F)(F)F)cc1Cl | 72* | 4 | 26* | -6 | 89* | 62* | 1 | -7 | -3 | -3 | 4
O=C1c2cccc3c(O)ccc(c23)C(=O)N1Cc1ccccc1 | 66* | 174* | 59* | -72 | 42* | 75* | 46* | 74* | 57* | 80* | 49*
O=C(O)c1cccc(-n2cccc2/C=C2\NC(=O)N(Cc3ccc(F)cc3)C2=O)c1 | -9 | 5 | 7 | 6 | 2 | 3 | . | . | . | . | .
COc1ccc(/C=N/NC(=O)c2cc(O)c(O)c(O)c2)cc1Cn1cc([N+](=O)[O-])cn1 | 72* | 12 | 63* | -2 | 46* | 28 | 82* | -10 | 78* | . | 2
CC(COc1ccc(C#N)cc1F)CN1CCC(C(O)(c2ccccc2)c2ccccc2)CC1 (centres undefined) | . | -3 | . | . | 2 | 5 | . | . | . | . | .
Cn1c(=O)c(Nc2ccc(O)cc2)c2c3c(cccc31)C(=O)c1ccccc1-2 | 78* | 105* | 16 | -1 | 26* | 74* | 86* | . | . | 65* | 14 | PRMT1 inh conf=32*
Cc1ccc(OCCNC(=O)[C@H]2O[C@@H](n3cnc4c(N)ncnc43)[C@H](O)[C@@H]2O)cc1C | . | 2 | 3 | . | 11 | 8 | . | . | . | . | .
CCOC(=O)[C@]12CCCCC/C=C\1N(Cc1ccc(OC)cc1)C(=O)[C@H]2CC(=O)NCCC(C)C | . | -4 | . | . | 2 | -3 | . | . | . | . | .
Nc1ccc(N2CCN(CCCCN3C(=O)C4CCCN4C3=O)CC2)cc1 (centres undefined) | 38* | 5 | 18 | 12 | 31* | 81* | 36 | . | . | 11 | 9
CCOc1cc(N2CCOCC2)c(OCC)cc1NC(C)C(=O)N1CCN(CC)CC1 (centres undefined) | 41* | 15 | 31* | -5 | 27* | 41* | 17 | 1 | 2 | . | 4
C(=N\Nc1nc2ccccc2[nH]1)/c1c[nH]c2ccccc12 | 38* | 1 | 4 | -20 | 21* | 14 | 21 | . | . | . | 33*
